Results reported in ChEMBL document CHEMBL4024802, “3-((R)-4-(((R)-6-(2-Bromo-4-fluorophenyl)-5-(ethoxycarbonyl)-2-(thiazol-2-yl)-3,6-dihydropyrimidin-4-yl)methyl)morpholin-2-yl)propanoic Acid (HEC72702), a Novel Hepatitis B Virus Capsid Inhibitor Based on Clinical Candidate GLS4” (J Med Chem, 2018).

Key:
[1] = Intrinsic clearance in mouse liver microsomes at 1 uM preincubated for 10 mins followed by NADPH addition measured up to 60 mins by LC-MS/MS analysis; format: ADME, microsome; conditions: read-out: CLH
[2] = Volume of distribution at steady state in Sprague-Dawley rat at 2 mg/kg, iv administered as single dose by LC-MS/MS analysis; format: ADME, organism-based; conditions: in vivo, read-out: Vdss
Procedure, shortened: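 Male Sprague−Dawley rats (6−7 weeks, 190−240 g) were fasted overnight, with food returned 4 h post-dose and n = 3 in the iv group. A single dose was given in 5% DMSO, 5% solutol and 90% saline. Heparinized plasma was separated at 4 °C and frozen at −80 °C. Concentrations were measured by LC-MS/MS, with parameters from noncompartmental analysis and BLQs excluded.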

[3] = Clearance in Sprague-Dawley rat at 2 mg/kg, iv administered as single dose by LC-MS/MS analysis; format: ADME, organism-based; conditions: in vivo
Procedure, shortened: (§1)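 Male Sprague−Dawley rats (6−7 weeks, 190−240 g), fasted overnight with food returned 4 h post-dose; 3 rats iv, 3 po; vehicle 5% DMSO, 5% solutol, 90% saline. Heparinized plasma frozen at −80 °C, analysed by LC-MS/MS; noncompartmental PK parameters, BLQ values excluded.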

[4] = (§2) Intrinsic clearance in dog liver microsomes at 1 uM preincubated for 10 mins followed by NADPH addition measured up to 60 mins by LC-MS/MS analysis; format: ADME, Canis lupus familiaris, microsome; conditions: liver microsomes, read-out: CLH
[5] = AUC (0 to 24 hrs) in Sprague-Dawley rat at 2 mg/kg, iv administered as single dose by LC-MS/MS analysis; format: ADME, organism-based; set-up: dose 2 mg/kg, time < 24 hr, route intravenous; conditions: in vivo; procedure, shortened: as §1
[6] = AUC (0 to 24 hrs) in Sprague-Dawley rat at 5 mg/kg, po administered as single dose by LC-MS/MS analysis; format: ADME, organism-based; set-up: time < 24 hr, dose 5 mg/kg, route oral; conditions: in vivo; procedure, shortened: as §1
[7] = Intrinsic clearance in human liver microsomes at 1 uM preincubated for 10 mins followed by NADPH addition measured up to 60 mins by LC-MS/MS analysis; format: ADME, microsome; conditions: read-out: CLH
[8] = Oral bioavailability in Sprague-Dawley rat at 5 mg/kg administered as single dose by LC-MS/MS analysis; format: ADME, organism-based; conditions: in vivo; procedure, shortened: as §1
[9] = Oral bioavailability in Beagle dog at 5 mg/kg administered as single dose by LC-MS/MS analysis; format: ADME, organism-based, Canis lupus familiaris; conditions: in vivo
[10] = Cmax in Beagle dog at 2 mg/kg, iv administered as single dose by LC-MS/MS analysis; format: ADME, organism-based, Canis lupus familiaris; set-up: dose 2 mg/kg, route intravenous; conditions: in vivo
Procedure, shortened: (§3)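 Beagle dogs, 7−9 months, 8−12 kg, non-naive, fasted overnight; 3 dogs per iv or po group; dosed in 5% DMSO/5% solutol/90% saline. Serial blood into sodium heparin, plasma separated at 4 °C, stored −80 °C; LC-MS/MS quantitation; noncompartmental analysis, BLQs omitted.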

[11] = AUC (0 to 24 hrs) in Beagle dog at 5 mg/kg, po administered as single dose by LC-MS/MS analysis; format: ADME, organism-based, Canis lupus familiaris; set-up: time < 24 hr, dose 5 mg/kg, route oral; conditions: in vivo; procedure, shortened: as §3
[12] = Drug uptake in Balb/c mouse liver at 12.5 mg/kg, po bid after 24 hrs by LC-MS/MS analysis; format: ADME, organism-based; conditions: read-out: Drug uptake
[13] = AUC (0 to 24 hrs) in Beagle dog at 2 mg/kg, iv administered as single dose by LC-MS/MS analysis; format: ADME, organism-based, Canis lupus familiaris; set-up: dose 2 mg/kg, time < 24 hr, route intravenous; conditions: in vivo; procedure, shortened: as §3
[14] = Plasma concentration in Beagle dog at 5 mg/kg, po administered as single dose after 24 hrs by LC-MS/MS analysis; format: ADME, organism-based, Canis lupus familiaris; procedure, shortened: as §3
[15] = Half life in Beagle dog at 2 mg/kg, iv administered as single dose by LC-MS/MS analysis; format: ADME, organism-based, Canis lupus familiaris; conditions: in vivo
[16] = Volume of distribution at steady state in Beagle dog at 2 mg/kg, iv administered as single dose by LC-MS/MS analysis; format: ADME, organism-based, Canis lupus familiaris; conditions: in vivo, read-out: Vdss
Procedure, shortened: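 Non-naive beagle dogs (7−9 months, 8−12 kg) were fasted overnight, with 3 animals in the iv group. Compound was given as a single dose in 5% DMSO, 5% solutol and 90% saline. Plasma was taken from heparinized blood at each time point and stored at −80 °C. Levels were measured by LC-MS/MS, with noncompartmental analysis and BLQ values omitted.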

[17] = Clearance in Beagle dog at 2 mg/kg, iv administered as single dose by LC-MS/MS analysis; format: ADME, organism-based, Canis lupus familiaris; conditions: in vivo; procedure, shortened: as §3
[18] = Plasma concentration in Beagle dog at 2 mg/kg, iv administered as single dose after 24 hrs by LC-MS/MS analysis; format: ADME, organism-based, Canis lupus familiaris; procedure, shortened: as §3
[19] = Plasma concentration in Balb/c mouse at 12.5 mg/kg, po bid after 24 hrs by LC-MS/MS analysis; format: ADME, organism-based
Liver = test: as §2; format: ADME, Canis lupus familiaris, microsome; conditions: microsomes, 1 h, 1 µM
[20] = Cmax in Beagle dog at 5 mg/kg, po administered as single dose by LC-MS/MS analysis; format: ADME, organism-based, Canis lupus familiaris; set-up: dose 5 mg/kg, route oral; conditions: in vivo; procedure, shortened: as §3

CCOC(=O)C1=C(CN2CCO[C@@H](CCC(=O)O)C2)NC(c2nccs2)=N[C@H]1c1ccc(F)cc1Br
CLint scaled at 1 µM [1]: 281 mL/min/kg
Vd [2]: 1.24 L/kg
clearance [3]: 77.3 mL/min/kg
CLint scaled at 1 µM [4]: 11 mL/min/kg
AUC(0-t) at 24 h [5]: 430 ng·h/mL
AUC(0-t) at 24 h [6]: 436 ng·h/mL
CLint scaled at 1 µM [7]: 21 mL/min/kg
bioavailability [8]: 41%

CCOC(=O)C1=C(CN2CCOC[C@@H]2CCC(=O)O)NC(c2nccs2)=N[C@H]1c1ccc(F)cc1Br
CLint scaled at 1 µM [1]: 316 mL/min/kg
Vd [2]: 1.53 L/kg
clearance [3]: 78.7 mL/min/kg
CLint scaled at 1 µM [4]: 46 mL/min/kg
AUC(0-t) at 24 h [5]: 423 ng·h/mL
AUC(0-t) at 24 h [6]: 572 ng·h/mL
CLint scaled at 1 µM [7]: 23 mL/min/kg
bioavailability [8]: 54%

CCOC(=O)C1=C(CN2CCOC[C@H]2C(=O)O)NC(c2nccs2)=N[C@H]1c1ccc(F)cc1Br
CLint scaled at 1 µM [1]: 377 mL/min/kg
Vd [2]: 0.4 L/kg
clearance [3]: 34.9 mL/min/kg
CLint scaled at 1 µM [4]: 29 mL/min/kg
AUC(0-t) at 24 h [5]: 948 ng·h/mL
AUC(0-t) at 24 h [6]: 548 ng·h/mL
CLint scaled at 1 µM [7]: 7 mL/min/kg
bioavailability [8]: 23.1%

CCOC(=O)C1=C(CN2CCO[C@H](CCC(=O)O)C2)NC(c2nccs2)=N[C@H]1c1ccc(F)cc1Br
CLint scaled at 1 µM [1]: 385 mL/min/kg
Vd [2]: 0.41 L/kg
clearance [3]: 8.11 mL/min/kg
CLint scaled at 1 µM [4]: 14 mL/min/kg
bioavailability [9]: 114%
Cmax [10]: 2050 ng/mL
AUC(0-t) at 24 h [5]: 4110 ng·h/mL
AUC(0-t) at 24 h [11]: 47900 ng·h/mL
concentration at 24 h [12]: 361 ng/g
AUC(0-t) at 24 h [13]: 16500 ng·h/mL
concentration at 24 h [14]: 232 ng/mL
half-life [15]: 5.71 h
Vd [16]: 0.76 L/kg
AUC(0-t) at 24 h [6]: 4900 ng·h/mL
clearance [17]: 1.93 mL/min/kg
concentration at 24 h [18]: 47 ng/mL
concentration at 24 h [19]: 849 ng/mL
CLint scaled at 1 µM [7]: 18 mL/min/kg
bioavailability [8]: 47.7%

CCOC(=O)C1=C(CN2CCO[C@H](C)[C@H]2C(=O)O)NC(c2nccs2)=N[C@H]1c1ccc(F)cc1Br
CLint scaled at 1 µM [1]: 89 mL/min/kg
Vd [2]: 0.37 L/kg
clearance [3]: 20.6 mL/min/kg
CLH (Liver): Stable
AUC(0-t) at 24 h [5]: 1610 ng·h/mL
AUC(0-t) at 24 h [6]: 1750 ng·h/mL
CLint scaled at 1 µM [7]: 5 mL/min/kg
bioavailability [8]: 44.5%

CCOC(=O)C1=C(CN2CC(F)(F)C[C@@H]2CCC(=O)O)NC(c2nccs2)=N[C@H]1c1ccc(F)cc1Br
CLint scaled at 1 µM [1]: 362 mL/min/kg
Vd [2]: 0.77 L/kg
clearance [3]: 34.4 mL/min/kg
CLint scaled at 1 µM [4]: 55 mL/min/kg
AUC(0-t) at 24 h [5]: 965 ng·h/mL
AUC(0-t) at 24 h [6]: 999 ng·h/mL
CLint scaled at 1 µM [7]: 21 mL/min/kg
bioavailability [8]: 41.3%

CCOC(=O)C1=C(CN2CCOCC2)NC(c2nccs2)=NC1c1ccc(F)cc1Br (centres undefined)
CLint scaled at 1 µM [1]: 485 mL/min/kg
Cmax [20]: 391 ng/mL
Vd [2]: 4.85 L/kg
clearance [3]: 82.2 mL/min/kg
Cmax [10]: 1420 ng/mL
AUC(0-t) at 24 h [5]: 405 ng·h/mL
AUC(0-t) at 24 h [11]: 1010 ng·h/mL
AUC(0-t) at 24 h [13]: 1470 ng·h/mL
concentration at 24 h [14]: 9 ng/mL
Vd [16]: 15.8 L/kg
AUC(0-t) at 24 h [6]: 90 ng·h/mL
clearance [17]: 16.6 mL/min/kg
concentration at 24 h [18]: 15 ng/mL
CLint scaled at 1 µM [7]: 20 mL/min/kg
bioavailability [8]: 8.9%
